ChEMBL document CHEMBL4265871, “Novel alkylated azoles as potent antifungals” (Eur J Med Chem, 2017)
In brackets after ≈: the same amount, converted by molar mass. Activity calls are given as the source filed them. No cut-off for these calls is given here.

Experiments:
Candida albicans [1] = assay: Antifungal activity against ITC and FLC-resistant Candida albicans ATCC MYA-1003 incubated for 48 hrs by modified CLSI M27-A3 protocol based method; format: functional; settings: ATCC MYA-1003, 48 h
Procedure, shortened: (§1)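 Because these Candida strains show trailing growth, MIC-2 was read, meaning 50% growth inhibition. Caspofungin and voriconazole were tested here; other controls came from earlier work.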

[2] = Selectivity index, ratio of EC50 for toxicity in human BEAS2B cells to MIC50 for antifungal activity against ITC and FLC-resistant Candida albicans ATCC MYA-90819; format: cell-based; settings: BEAS-2B cells, read-out: Selectivity Index
Procedure, shortened: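 Ratio of the compound's EC50 against BEAS-2B cells to its MIC against the named C. albicans strain. […] For C. albicans strains other than ATCC 10231, trailing growth meant MIC-2 was taken, meaning 50% growth inhibition.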

Candida albicans [3] = assay: Antifungal activity against Candida albicans ATCC 64124 incubated for 48 hrs by modified CLSI M27-A3 protocol based method; format: functional; settings: ATCC 64124, 48 h
[4] = Hemolytic activity in mouse erythrocytes assessed as hemolysis level at 15.6 ug/ml incubated for 1 hr at 37 degC; format: ADME, cell-based, Erythrocyte; settings: read-out: Activity
Procedure, shortened: (§2)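 Mouse erythrocytes incubated 1 h at 37 °C with test agents over 1.95 to 125 µg/mL. Percent lysis is read for each concentration.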

A549 = assay: Toxicity in human A549 cells assessed as cell viability at 15.6 ug/ml incubated for 24 hrs by resazurin dye based assay; settings: a549, 24 h
Candida albicans [5] = assay: Antifungal activity against ITC and FLC-susceptible Candida albicans ATCC MYA-2876 incubated for 48 hrs by modified CLSI M27-A3 protocol based method; format: functional; settings: ATCC MYA-2876, 48 h; procedure, shortened: as §1
[6] = Selectivity index, ratio of […] for toxicity in human BEAS2B cells to MIC50 for antifungal activity against Aspergillus flavus ATCC MYA-3631; format: cell-based; settings: BEAS-2B cells, read-out: Selectivity Index
[7] = Selectivity index, ratio of EC50 for toxicity in human A549 cells to MIC50 for antifungal activity against Candida glabrata ATCC 2001; format: cell-based; settings: read-out: Selectivity Index
Procedure, shortened: (§3)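 Selectivity index is the EC50 against the mammalian line (A549 or BEAS-2B) divided by the MIC against the given fungal strain.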

[8] = Selectivity index, ratio of EC50 for toxicity in human BEAS2B cells to MIC50 for antifungal activity against ITC and FLC-resistant Candida albicans ATCC 1237; format: cell-based; settings: BEAS-2B cells, read-out: Selectivity Index; procedure, shortened: as §3
[9] = Selectivity index, ratio of EC50 for toxicity in human BEAS2B cells to MIC50 for antifungal activity against Candida krusei ATCC 6258; settings: BEAS-2B cells
[10] = Toxicity in human A549 cells assessed as reduction in cell viability incubated for 24 hrs by resazurin dye based assay
Procedure, shortened: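 Toxicity tested in the nucleated lines A549 and BEAS-2B to give EC50 values. Selectivity index is EC50 against the mammalian line divided by the MIC against a given fungal strain.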

[11] = Selectivity index, ratio of EC50 for toxicity in human A549 cells to MIC50 for antifungal activity against ITC and FLC-resistant Candida albicans ATCC MYA-1003; format: cell-based; settings: read-out: Selectivity Index; procedure, shortened: as §3
BEAS-2B = assay: Toxicity in human BEAS2B cells assessed as cell viability at 15.6 ug/ml incubated for 24 hrs by resazurin dye based assay
[12] = Selectivity index, ratio of […] for toxicity in human BEAS2B cells to MIC50 for antifungal activity against Aspergillus terreus ATCC MYA-3633; format: cell-based; settings: BEAS-2B cells, read-out: Selectivity Index
[13] = Selectivity index, ratio of EC50 for toxicity in human A549 cells to MIC50 for antifungal activity against ITC and FLC-susceptible Candida albicans ATCC MYA-2310; format: cell-based; settings: read-out: Selectivity Index; procedure, shortened: as §3
[14] = Hemolytic activity in mouse erythrocytes assessed as hemolysis level at 125 ug/ml incubated for 1 hr at 37 degC; format: ADME, cell-based, Erythrocyte; settings: read-out: Activity; procedure, shortened: as §2
[15] = Selectivity index, ratio of EC50 for toxicity in human A549 cells to MIC50 for antifungal activity against ITC and FLC-susceptible Candida albicans ATCC MYA-2876; format: cell-based; settings: read-out: Selectivity Index; procedure, shortened: as §3
[16] = Selectivity index, ratio of EC50 for toxicity in human BEAS2B cells to MIC50 for antifungal activity against ITC and FLC-resistant Candida albicans ATCC MYA-1003; format: cell-based; settings: BEAS-2B cells, read-out: Selectivity Index; procedure, shortened: as §3
in vitro = settings: mouse, mouse erythrocytes
Candida albicans [17] = assay: Induction of membrane permeabilization in Candida albicans ATCC 10231 at 1 to 4 times MIC incubated for 1 hr by propidium iodide staining based fluorescence microscopy; format: functional, organism-based
Procedure, shortened: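 C. albicans ATCC 10231 treated at 1× and 4× MIC and stained with propidium iodide, a membrane-impermeant dye, to detect membrane damage. Untreated cells, FLC (7.8 µg/mL) and KANB (C14) (7.8 µg/mL) serve as comparators.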

Candida albicans [18] = assay: Antifungal activity against Candida albicans ATCC 10231 at 0.5 to 4 times MIC incubated for 3 to 24 hrs by time kill assay
Candida albicans [19] = assay: Fungistatic activity against Candida albicans ATCC 10231 at 0.5 times MIC incubated for 3 to 12 hrs by time kill assay; format: functional, organism-based
Candida albicans [20] = assay: Antifungal carryover activity against Candida albicans ATCC 10231 assessed as 25% reduction in colony counts at 0.5 to 4 times MIC
Candida albicans [21] = assay: Effect on growth of Candida albicans ATCC 10231 assessed as increase in microbial growth at 0.5 times MIC incubated for 24 hrs by time kill assay; format: functional
Candida albicans [22] = assay: Fungistatic activity against Candida albicans ATCC 10231 at 1 times MIC incubated for 3 to 12 hrs by time kill assay; format: functional, organism-based
Candida albicans [23] = assay: Effect on sterol composition in Candida albicans ATCC 64124 assessed as ergosterol level at 1.95 ug/mL incubated for 10 mins by LC-MS analysis (reference value: 54.72%)
Candida albicans [24] = assay: Fungistatic activity against Candida albicans ATCC 10231 assessed as reduction in microbial growth at 1 times MIC incubated for 24 hrs by time kill assay; format: functional
Candida albicans [25] = assay: Effect on sterol composition in Candida albicans ATCC 64124 assessed as eburicol level at 1.95 ug/mL incubated for 10 mins by LC-MS analysis (reference value: 6.28%)
Candida albicans [26] = assay: Effect on sterol composition in Candida albicans ATCC 10231 assessed as unknown sterol level at 0.125 ug/mL incubated for 10 mins by GC-MS analysis (reference value: 1.88 to 2.78%)
Candida albicans [27] = assay: Fungicidal activity against Candida albicans ATCC 10231 assessed as reduction in microbial growth at 4 times MIC incubated for 9 hrs by time kill assay; format: functional

Compound | MIC50 (Candida albicans [1]) [µM] | selectivity ratio [2] | MIC50 (Candida albicans [3]) [µM] | hemolysis at 1 h, 15.6 ug/ml [4] [%] | viability (A549) [%] | MIC50 (Candida albicans [5]) [µM] | selectivity ratio [6] | selectivity ratio [7] | selectivity ratio [8] | selectivity ratio [9] | EC50 at 24 h [10] [µg/mL] | selectivity ratio [11] | viability (BEAS-2B) [%] | selectivity ratio [12] | selectivity ratio [13] | hemolysis at 1 h, 125 ug/ml [14] [%] | selectivity ratio [15] | selectivity ratio [16] | hemolysis at 1 h, 62.5 ug/ml (in vitro) [%] | Activity (Candida albicans [17]) | also measured
CCCCC(O)(Cn1cncn1)c1ccc(Cl)cc1Cl (stereo unspecified) [HEXACONAZOLE] | 3.1 (≈ 0.974 µg/mL) | 16 | 12.4 (≈ 3.9 µg/mL) | 0 | > 85 | 6.2 (≈ 1.95 µg/mL) | 8 | 8 | 4 | 522 | > 31.3 | 32 | > 85 | 32 | 16 | 100 | 16 | 32 | 59 |  | 
CCCCCC(O)(Cn1cncn1)c1ccc(Cl)cc1Cl (stereo unspecified) | 3 (≈ 0.985 µg/mL) | 16 | 5.9 (≈ 1.94 µg/mL) | 0 | > 85 | 3 (≈ 0.985 µg/mL) | 8 | 17 | 16 | 65 | 33 (≈ 101 µM) | 34 | > 85 | 8 | 17 | 100 | 34 | 32 | 100 |  | 
CCCCCC(O)(Cn1cncn1)c1ccc(F)cc1F (stereo unspecified) | 6.6 (≈ 1.95 µg/mL) | 8 | 26.4 (≈ 7.8 µg/mL) | 0.9 |  | 26.4 (≈ 7.8 µg/mL) | 2 | 4 | 4 | 130 | > 31.3 | 16 |  | 1 | 4 | 45.4 | 4 | 16 | 25.2 | inactive | 
CCCCCCC(O)(Cn1cncn1)c1ccc(Cl)cc1Cl (stereo unspecified) | 2.8 (≈ 0.958 µg/mL) | 14 | 5.7 (≈ 1.95 µg/mL) | 105 | > 85 | 2.8 (≈ 0.958 µg/mL) | 7 | 10 | 14 | 933 | 20 (≈ 58.4 µM) | 21 | > 85 | 7 | 10 | 105 | 21 | 29 | 98 | inactive | Activity (Candida albicans [18]): Dose-dependent effect; Activity (Candida albicans [19]): Active; Activity (Candida albicans [20]): inactive; Activity (Candida albicans [21]): 1 log10CFU; Activity (Candida albicans [22]): Active; Activity (Candida albicans [23]): 5.73%; Activity (Candida albicans [24]): 0.25 log10CFU; Activity (Candida albicans [25]): 47.97%; Activity (Candida albicans [26]): 4.36 - 5.57%
CCCC(O)(Cn1cncn1)c1ccc(Cl)cc1Cl (stereo unspecified) | 3.2 (≈ 0.961 µg/mL) | 8 | 13 (≈ 3.9 µg/mL) |  | > 85 | 6.5 (≈ 1.95 µg/mL) | 2 | 8 | 4 | 522 | > 31.3 | 32 | > 85 | 8 | 8 |  | 16 | 32 |  |  | 
CCCCCCC(O)(Cn1cncn1)c1ccc(F)cc1F (stereo unspecified) | 6.3 (≈ 1.95 µg/mL) | 16 | 25.2 (≈ 7.8 µg/mL) | 8.2 |  | 6.3 (≈ 1.95 µg/mL) | 2 | 9 | 16 | 261 | 35 (≈ 113 µM) | 18 |  | 4 | 9 | 60.9 | 18 | 16 | 26.3 | inactive | Activity (Candida albicans [18]): Dose-dependent effect; Activity (Candida albicans [19]): Active; Activity (Candida albicans [20]): inactive; Activity (Candida albicans [21]): 1 log10CFU; Activity (Candida albicans [22]): Active; Activity (Candida albicans [27]): >=2 log10CFU; Activity (Candida albicans [24]): 1 log10CFU
